Reference: ChEMBL document CHEMBL1817582, “Optimization of the in vitro cardiac safety of hydroxamate-based histone deacetylase inhibitors” (J Med Chem, 2011)
Blank lines part the entries; values can stand above or below the compound they belong to.

Key:
[1] = Dissociation constant, pKa of the compound; assay type: physicochemical
[2] = Metabolic stability in plasma of nude mouse xenografted with human HCT116 cells assessed as compound remaining after 3 hrs; assay type: ADME, cell-free, HCT-116; conditions: read-out: Stability
Procedure, shortened: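 Compound incubated in mouse plasma for three hours; percentage of compound remaining measured.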

Rattus norvegicus [3] = experiment: AUC in Sprague-Dawley rat at 5 mg/kg, iv; assay type: ADME, organism-based, Plasma; parameters: dose 5 mg/kg, route intravenous; conditions: in vivo
Procedure, shortened: (§1)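 Pharmacokinetics in naive Sprague-Dawley rats and in HCT116 tumor-bearing nude mice after single iv or oral dosing. Parameters reported as means: AUC, clearance, Vss, half-life, Cmax and oral bioavailability (F%).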

Rattus norvegicus [4] = experiment: AUC in Sprague-Dawley rat at 10 mg/kg, po; assay type: ADME, organism-based, Plasma; parameters: dose 10 mg/kg, route oral; conditions: in vivo; procedure, shortened: as §1
[5] = Clearance in Sprague-Dawley rat at 5 mg/kg, iv; assay type: ADME, organism-based; parameters: dose 5 mg/kg, route intravenous; conditions: in vivo; procedure, shortened: as §1
[6] = Volume of distribution at steady state in Sprague-Dawley rat at 5 mg/kg, iv; assay type: ADME, organism-based; parameters: dose 5 mg/kg, route intravenous; conditions: in vivo, read-out: Vdss; procedure, shortened: as §1
[7] = Half life in Sprague-Dawley rat at 5 mg/kg, iv; assay type: ADME, organism-based; parameters: dose 5 mg/kg, route intravenous; conditions: in vivo; procedure, shortened: as §1
[8] = Cmax in Sprague-Dawley rat at 10 mg/kg, po; assay type: ADME, organism-based; parameters: dose 10 mg/kg, route oral; conditions: in vivo; procedure, shortened: as §1
Rattus norvegicus [9] = experiment: Oral bioavailability in Sprague-Dawley rat at 10 mg/kg; assay type: ADME, organism-based; conditions: in vivo; procedure, shortened: as §1
[10] = AUC in nude mouse xenografted with human HCT116 cells at 5 mg/kg, iv; assay type: ADME, organism-based, HCT-116; parameters: dose 5 mg/kg, route intravenous; conditions: in vivo; procedure, shortened: as §1
[11] = AUC in nude mouse xenografted with human HCT116 cells at 20 mg/kg, po; assay type: ADME, organism-based, HCT-116; parameters: dose 20 mg/kg, route oral; conditions: in vivo; procedure, shortened: as §1
[12] = Clearance in nude mouse xenografted with human HCT116 cells at 5 mg/kg, iv; assay type: ADME, organism-based, HCT-116; parameters: dose 5 mg/kg, route intravenous; conditions: in vivo; procedure, shortened: as §1
[13] = Volume of distribution at steady state in nude mouse xenografted with human HCT116 cells at 5 mg/kg, iv; assay type: ADME, organism-based, HCT-116; parameters: dose 5 mg/kg, route intravenous; conditions: in vivo, read-out: Vdss; procedure, shortened: as §1
[14] = Half life in nude mouse xenografted with human HCT116 cells at 5 mg/kg, iv; assay type: ADME, organism-based, HCT-116; parameters: dose 5 mg/kg, route intravenous; conditions: in vivo; procedure, shortened: as §1
[15] = Cmax in nude mouse xenografted with human HCT116 cells at 20 mg/kg, po; assay type: ADME, organism-based, HCT-116; parameters: dose 20 mg/kg, route oral; conditions: in vivo; procedure, shortened: as §1
[16] = Oral bioavailability in nude mouse xenografted with human HCT116 cells at 20 mg/kg; assay type: ADME, organism-based, HCT-116; conditions: in vivo; procedure, shortened: as §1
[17] = AUC in Sprague-Dawley rat at 2 mg/kg, iv; assay type: ADME, organism-based; parameters: dose 2 mg/kg, route intravenous; conditions: plasma; procedure, shortened: as §1
[18] = Clearance in Sprague-Dawley rat at 2 mg/kg, iv; assay type: ADME, organism-based; parameters: dose 2 mg/kg, route intravenous; conditions: in vivo; procedure, shortened: as §1
[19] = Volume of distribution at steady state in Sprague-Dawley rat at 2 mg/kg, iv; assay type: ADME, organism-based; parameters: dose 2 mg/kg, route intravenous; conditions: in vivo, read-out: Vdss; procedure, shortened: as §1
[20] = Half life in Sprague-Dawley rat at 2 mg/kg, iv; assay type: ADME, organism-based; parameters: dose 2 mg/kg, route intravenous; conditions: in vivo; procedure, shortened: as §1
[21] = Solubility of compound at pH 6.8; assay type: physicochemical; conditions: buffer
Canis familiaris = experiment: Plasma concentration in dog at 150 mg/kg, po administered as single dose; assay type: ADME, organism-based, Canis lupus familiaris; parameters: dose 150 mg/kg, route oral; conditions: in vivo
Homo sapiens = experiment: Plasma concentration in human at 800 mg, po administered as single dose; conditions: in vivo

Compound: Cc1[nH]c2ccccc2c1CCN(Cc1ccc(/C=C/C(=O)NO)cc1)CC(F)F
- pKa [1]: 4.65

Compound: O=C(/C=C/c1ccc(CN(CCc2c[nH]c3ccccc23)CC(F)(F)F)cc1)NO
- pKa [1]: 3.2

Compound: CCCN(CCc1c[nH]c2ccccc12)Cc1ccc(/C=C/C(=O)NO)cc1
- pKa [1]: 7.9

Compound: O=C(/C=C/c1ccc(CN(CCc2c[nH]c3ccccc23)CCC(F)(F)F)cc1)NO
- pKa [1]: 4.75

Compound: CC(C)(C)c1[nH]c2ncccc2c1CCNCc1ccc(/C=C/C(=O)NO)cc1
- AUC [10]: 2.44 µM·h
- AUC [11]: 0.474 µM·h
- clearance [12]: 95 mL/min/kg
- Vd [13]: 4.5 L/kg
- half-life [14]: 3.3 h
- Cmax [15]: 849 nM
- bioavailability [16]: 4%

Compound: O=C(/C=C/c1ccc(CNCCc2c[nH]c3ccccc23)cc1)NO
- pKa [1]: 7.65

The next lines start with the values.

- pKa [1]: 5.8
Compound: Cc1[nH]c2ccccc2c1CCN(CCC(F)F)Cc1ccc(/C=C/C(=O)NO)cc1

- remaining at 3 h [2]: 54%
- AUC (Rattus norvegicus [3]): 1.307 µM·h
- AUC (Rattus norvegicus [4]): 0.336 µM·h
- clearance [5]: 66 mL/min/kg
- Vd [6]: 7 L/kg
- half-life [7]: 1.3 h
- Cmax [8]: 204 nM
- F (Rattus norvegicus [9]): 5%
- AUC [10]: 0.463 µM·h
- AUC [11]: 0.0653 µM·h
- clearance [12]: 176 mL/min/kg
- Vd [13]: 5.9 L/kg
- half-life [14]: 1 h
- Cmax [15]: 56 nM
- bioavailability [16]: 4%
Compound: CC(C)N(CCc1c(C(C)(C)O)[nH]c2ccccc12)Cc1ccc(/C=C/C(=O)NO)cc1

- AUC [17]: 2.56 µM·h
- clearance [18]: 36.5 mL/min/kg
- Vd [19]: 1.99 L/kg
- half-life [20]: 0.915 h
- solubility [21]: > 1000 µg/mL
- Cmax [8]: 61 nM
- AUC [10]: 5.1 µM·h
- AUC [11]: 0.362 µM·h
- clearance [12]: 46.4 mL/min/kg
- Vd [13]: 1.46 L/kg
- half-life [14]: 1.44 h
- Cmax [15]: 202 nM
- bioavailability [16]: 2%
Compound: Cc1nn2ccccc2c1CCNCc1ccc(/C=C/C(=O)NO)cc1

- pKa [1]: 7.5
Compound: O=C(/C=C/c1ccc(CN(CCO)CCc2c[nH]c3ccccc23)cc1)NO [DACINOSTAT]

- concentration (Canis familiaris): 960 nM
- concentration (Homo sapiens): 1580 nM
Compound: O=C(CCCCCCC(=O)Nc1ccccc1)NO [VORINOSTAT]
